Results on 14 molecules are retold here after ChEMBL document CHEMBL1158116, “Prenylated flavonoids from the root bark of Berchemia discolor, a Tanzanian medicinal plant” (2006).

The subject of assay [1] is MCF7. Put plainly: Cytotoxicity against human MCF7 cells. It is filed as functional. To be noted: read-out: ED50 (the source's name). In short, it runs like this:
(§1)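 Panel of three human cancer lines (Lu1, LNCaP, MCF-7). Cytotoxicity expressed as ED50 in µg/mL.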

Assay [2] has as its system LNCaP. Nature of the assay: Cytotoxicity against human LNCAP cells. It is filed as functional. To be noted: read-out: ED50 (the source's name). In short, it runs like this: as §1
Assay [3] deals with Lu1. Nature of the assay: Cytotoxicity against human Lu1 cells. The settings on record: read-out: ED50 (the source's name). It is filed as functional. In short, it runs like this:
as §1

The test system of assay [4] is Lu1. Put plainly: Inhibition of human Lu1 cells propagated in hollow fibers via subcutaneous site of immunodeficient NCr nu/nu mouse at 10 to 40 mg/kg, ip once daily after 7 days of implantation. It is filed as functional, organism-based. In short, it runs like this:
(§2)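 In vivo hollow fiber model in immunodeficient mice. Fibers loaded with Lu1, LNCaP or MCF-7 cells were implanted subcutaneously or intraperitoneally. Vehicle or drug was given ip once daily at 10, 20 or 40 mg/kg on days 3-6 after implantation. Mice were sacrificed on day 7, and fibers were retrieved and analysed for growth inhibition versus vehicle.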

The subject of assay [5] is MCF7. Nature of the assay: Inhibition of human MCF7 cells propagated in hollow fibers via subcutaneous site of immunodeficient NCr nu/nu mouse at 10 to 40 mg/kg, ip once daily after 7 days of implantation. It is filed as functional, organism-based. In short, it runs like this: as §2
In assay [6] the test system is LNCaP. Put plainly: Inhibition of human LNCAP cells propagated in hollow fibers via intraperitoneal site of immunodeficient NCr nu/nu mouse at 10 to 40 mg/kg, ip once daily after 7 days of implantation relative to control. It is filed as functional. To be noted: dose mg/kg 10-40. In short, it runs like this: as §2

Values after ≈ are worked out from the molar mass of the structure shown. Active and inactive are the calls of the source. No cut-off for these calls is given here.

`COc1ccc([C@]2(O)COc3c(ccc4c3C=CC(C)(C)O4)C2)c(O)c1`: the EC50 in the assay with MCF7 [1], in the assay on LNCaP [2] and with Lu1 [3] was greater than 5 µg/mL throughout.

Consider `CC1(C)C=Cc2c(c(O)cc3c2OC[C@@H]2c4cc5c(cc4O[C@H]32)OCO5)O1`, for which the EC50 in the assay with MCF7 [1], with LNCaP [2] and with Lu1 [3] was greater than 5 µg/mL in each case.

As for `CC1(C)C=Cc2c(cc(O)c3c2OCC(c2cc4c(cc2O)OCO4)C3=O)O1` (racemic) [DISCOLORANONE A], the EC50 with MCF7 [1], with LNCaP [2] and in the assay with Lu1 [3] was greater than 5 µg/mL each time.

Turning to `CC1(C)C=Cc2c(cc3c(c2O)C(=O)[C@@H](c2cc4c(cc2O)OCO4)CO3)O1` [(3S)-ISODISCOLORANONE A], the EC50 in the assay with MCF7 [1], with LNCaP [2] and with Lu1 [3] was greater than 5 µg/mL throughout.

As for `COc1ccc([C@H]2COc3cc4c(c(O)c3C2=O)C=CC(C)(CCC=C(C)C)O4)c(O)c1O` (stereo partly drawn) [(3S)-ISODISCOLORANONE B], the EC50 with MCF7 [1], with LNCaP [2] and in the assay with Lu1 [3] was greater than 5 µg/mL each time.

For `C=C(CO)[C@H]1Cc2c(ccc3c2O[C@@H]2COc4cc(OC)c(OC)cc4[C@@H]2C3=O)O1` [AMORPHIGENIN], the EC50 with MCF7 [1] is greater than 20 µg/mL; in the assay with LNCaP [2], 7.9 µg/mL (≈ 19.2 µM); with Lu1 [3], 4.8 µg/mL (≈ 11.7 µM).

For the molecule `C=C(CO)[C@H]1Cc2c(ccc3c2O[C@@H]2COc4cc(OC)c(OC)cc4[C@]2(O)C3=O)O1` [DABINOL], the EC50 in the assay with MCF7 [1] was 13.1 µg/mL (≈ 30.7 µM); with LNCaP [2] it was 5.4 µg/mL (≈ 12.7 µM); in the assay on Lu1 [3] it was 3.1 µg/mL (≈ 7.27 µM).

For the molecule `COc1ccc([C@H]2COc3c4c(cc(O)c3C2=O)OC(C)(CCC=C(C)C)C=C4)c(O)c1O` (stereo not given in full) [DISCOLORANONE], the EC50 in the assay with MCF7 [1] is 3.6 µg/mL (≈ 7.96 µM); with LNCaP [2], 6.4 µg/mL (≈ 14.1 µM); in the assay on Lu1 [3], 9.6 µg/mL (≈ 21.2 µM).

As for `COc1ccc(C2COc3c(ccc4c3C=CC(C)(CCC=C(C)C)O4)C2)c(O)c1` (stereo not given) [HEMINITIDULAN], the EC50 in the assay with MCF7 [1], with LNCaP [2] and in the assay on Lu1 [3] was greater than 5 µg/mL in each case.

For `CC1(C)C=Cc2c(ccc3c2OCC2c4cc5c(cc4OC32)OCO5)O1` (stereo not given) [LEIOCARPIN], the EC50 with MCF7 [1], in the assay with LNCaP [2] and in the assay with Lu1 [3] was greater than 5 µg/mL in each case.

Turning to `CC1(C)C=Cc2c(c(O)cc3c2OCC(c2cc4c(cc2O)OCO4)C3)O1` (stereo not given) [LEIOCINOL], the EC50 in the assay with MCF7 [1], with LNCaP [2] and in the assay with Lu1 [3] was greater than 5 µg/mL each time.

On to `CC1(C)C=Cc2c(ccc3c2OCC(c2cc4c(cc2O)OCO4)C3)O1` (stereo not given) [LEIOCIN], for which the EC50 in the assay with MCF7 [1], in the assay on LNCaP [2] and in the assay on Lu1 [3] was greater than 5 µg/mL each time.

Take `CC(C)=CCCC1(C)C=Cc2c(ccc3c2OCC(c2cc4c(cc2O)OCO4)C3)O1` (stereo not given) [NITIDULAN]: the EC50 in the assay on MCF7 [1], with LNCaP [2] and with Lu1 [3] was greater than 5 µg/mL in each case.

In the case of `COc1ccc([C@H]2COc3c(ccc4c3C=CC(C)(CCC=C(C)C)O4)C2)c(O)c1O` (stereo not given in full) [NITIDULIN], the EC50 is 3.5 µg/mL (≈ 8.28 µM) in the assay with MCF7 [1], 4.1 µg/mL (≈ 9.7 µM) in the assay with LNCaP [2] and 4.2 µg/mL (≈ 9.94 µM) in the assay on Lu1 [3]. Moreover, the result in the assay on Lu1 [4] and in the assay with MCF7 [5] was inactive. Besides, the “inhibition (INH)” value in the assay with LNCaP [6] was 49%.
